Experimental data taken from ChEMBL document CHEMBL1687781, “Comparative biochemical and computational study of the role of naturally occurring mutations at Ambler positions 104 and 170 in GES β-lactamases” (Antimicrob Agents Chemother, 2010).
Converted amounts (≈) assume the structure as drawn.

Columns and labels:
Type in all cases: functional
Escherichia coli [1] = experiment: Antimicrobial activity against Escherichia coli DH5[alpha] transformed with pAC-ges1 plasmid encoding Beta-lactamase GES-7 K104, G170 mutant by Etest method
Escherichia coli [2] = experiment: Antimicrobial activity against Escherichia coli DH5[alpha] transformed with pAC-ges1 plasmid encoding Beta-lactamase GES-5 E104, S170 mutant in presence of at 4 ug/ml Tazobactam by Etest method
Summary of the method: (§1)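 E. coli DH5α host, either untransformed or carrying pACYC184-based clones of the GES variant genes; the source gene came from integron plasmid pBC-ges1. MICs were read by Etest following the manufacturer's recommendations, with the inhibitor held at a fixed 4 μg/ml.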

Escherichia coli [3] = experiment: Antimicrobial activity against Escherichia coli DH5[alpha] transformed with pAC-ges1 plasmid encoding Beta-lactamase GES-13 K104, N170 mutant by Etest method
Escherichia coli [4] = experiment: Antimicrobial activity against Escherichia coli DH5[alpha] transformed with pAC-ges1 plasmid encoding Beta-lactamase GES-6 K104, S170 mutant by Etest method
Escherichia coli [5] = experiment: Antimicrobial activity against Escherichia coli DH5[alpha] transformed with pAC-ges1 plasmid encoding Beta-lactamase GES-2 E104, N170 mutant in presence of at 4 ug/ml Tazobactam by Etest method; summary of the method: as §1
Escherichia coli [6] = experiment: Antimicrobial activity against Escherichia coli DH5[alpha] transformed with pAC-ges1 plasmid encoding Beta-lactamase GES-13 K104, N170 mutant in presence of at 4 ug/ml Tazobactam by Etest method; summary of the method: as §1
Escherichia coli [7] = experiment: Antimicrobial activity against Escherichia coli DH5[alpha] in presence of at 4 ug/ml Tazobactam by Etest method; summary of the method: as §1
Escherichia coli [8] = experiment: Antimicrobial activity against Escherichia coli DH5[alpha] transformed with pAC-ges1 plasmid encoding Beta-lactamase GES-7 K104, G170 mutant in presence of at 4 ug/ml Tazobactam by Etest method; summary of the method: as §1
Escherichia coli [9] = experiment: Antimicrobial activity against Escherichia coli DH5[alpha] by Etest method
Escherichia coli [10] = experiment: Antimicrobial activity against Escherichia coli DH5[alpha] transformed with pAC-ges1 plasmid encoding Beta-lactamase GES-2 E104, N170 mutant by Etest method
Escherichia coli [11] = experiment: Antimicrobial activity against Escherichia coli DH5[alpha] transformed with pAC-ges1 plasmid encoding Beta-lactamase GES-6 K104, S170 mutant in presence of at 4 ug/ml Tazobactam by Etest method; summary of the method: as §1
Escherichia coli [12] = experiment: Antimicrobial activity against Escherichia coli DH5[alpha] transformed with pAC-ges1 plasmid encoding Beta-lactamase GES-5 E104, S170 mutant by Etest method
Escherichia coli [13] = experiment: Antimicrobial activity against Escherichia coli DH5[alpha] transformed with pAC-ges1 plasmid encoding Beta-lactamase GES-1 E104, G170 mutant by Etest method
Escherichia coli [14] = experiment: Antimicrobial activity against Escherichia coli DH5[alpha] transformed with pAC-ges1 plasmid encoding Beta-lactamase GES-1 E104, G170 mutant in presence of at 4 ug/ml Tazobactam by Etest method; summary of the method: as §1

Question: Which results are given for `CCN1CCN(C(=O)N[C@@H](C(=O)N[C@@H]2C(=O)N3[C@@H]2SC(C)(C)[C@@H]3C(=O)O)c2ccccc2)C(=O)C1=O` [PIPERACILLIN]?
Answer: MIC (Escherichia coli [1]): 12 µg/mL (≈ 23.2 µM); MIC (Escherichia coli [2]): 2 µg/mL; MIC (Escherichia coli [3]): 8 µg/mL (≈ 15.5 µM); MIC (Escherichia coli [4]): 12 µg/mL (≈ 23.2 µM); MIC (Escherichia coli [5]): 1 µg/mL; MIC (Escherichia coli [6]): 1 µg/mL; MIC (Escherichia coli [7]): 1 µg/mL; MIC (Escherichia coli [8]): 1 µg/mL; MIC (Escherichia coli [9]): 4 µg/mL (≈ 7.73 µM); MIC (Escherichia coli [10]): 4 µg/mL (≈ 7.73 µM); MIC (Escherichia coli [11]): 2 µg/mL; MIC (Escherichia coli [12]): 8 µg/mL (≈ 15.5 µM); MIC (Escherichia coli [13]): 8 µg/mL (≈ 15.5 µM); MIC (Escherichia coli [14]): 1 µg/mL
